Data published in ChEMBL document CHEMBL3392996, “Non-transpeptidase binding arylthioether β-lactams active against Mycobacterium tuberculosis and Moraxella catarrhalis” (2015).
≈ marks a conversion by molar mass, not a printed value. Calls of active or inactive are those of the source. The calls are words filed in the database; no cut-off is given here.

Tests used:
Staphylococcus aureus = assay: Antimicrobial activity against Staphylococcus aureus ATCC 25923 incubated for 48 hrs by microdilution broth method; type: functional, organism-based
Summary of the method: (§1)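 Stocks in DMSO were diluted at least 10-fold into Mueller-Hinton broth, then 2-fold serially diluted in MH from 500 to 15.6 μg/ml. Bacteria were added, with DMSO-only dilution controls, and incubated at 37 °C for 48 h. Growth was scored at 24 and 48 h. MIC was the lowest concentration with no growth. Run in quadruplicate.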

[1] = tested on: Stenotrophomonas maltophilia; assay: Antimicrobial activity against metallo beta-lactamases producing Stenotrophomonas maltophilia GM24 incubated for 48 hrs by microdilution broth method; type: functional, organism-based; summary of the method: as §1
Escherichia coli [2] = assay: Antimicrobial activity against extended spectrum beta-lactamase and carbapenemase producing Escherichia coli ESBL L108 incubated for 48 hrs by microdilution broth method; type: functional, organism-based; summary of the method: as §1
Escherichia coli [3] = assay: Antimicrobial activity against broad spectrum beta-lactamase producing Escherichia coli GB 8 incubated for 48 hrs by microdilution broth method; type: functional, organism-based; summary of the method: as §1
Escherichia coli [4] = assay: Antimicrobial activity against Escherichia coli ATCC 25922 incubated for 48 hrs by microdilution broth method; type: functional, organism-based; summary of the method: as §1
Citrobacter freundii [5] = assay: Antimicrobial activity against AmpC producing Citrobacter freundii CITRO 21 incubated for 48 hrs by microdilution broth method; type: functional, organism-based; summary of the method: as §1
Escherichia coli [6] = assay: Antimicrobial activity against broad spectrum beta-lactamase producing Escherichia coli MISC 206 incubated for 48 hrs by microdilution broth method; type: functional, organism-based; summary of the method: as §1
Enterococcus faecalis = assay: Antimicrobial activity against Enterococcus faecalis ATCC 29212 incubated for 48 hrs by microdilution broth method; type: functional, organism-based; summary of the method: as §1
Klebsiella pneumoniae [7] = assay: Antimicrobial activity against extended spectrum beta-lactamase and carbapenemase producing Klebsiella pneumoniae KPC L133 incubated for 48 hrs by microdilution broth method; type: functional, organism-based; summary of the method: as §1
Citrobacter freundii [8] = assay: Antimicrobial activity against extended spectrum beta-lactamase producing Citrobacter freundii Citro 314 incubated for 48 hrs by microdilution broth method; type: functional, organism-based; summary of the method: as §1
Klebsiella pneumoniae [9] = assay: Antimicrobial activity against extended spectrum beta-lactamase and carbapenemase producing Klebsiella pneumoniae ESBL L174 incubated for 48 hrs by microdilution broth method; type: functional, organism-based; summary of the method: as §1
Klebsiella pneumoniae [10] = assay: Antimicrobial activity against AmpC producing Klebsiella pneumoniae KLEB 249 incubated for 48 hrs by microdilution broth method; type: functional, organism-based; summary of the method: as §1
Acinetobacter baumannii [11] = assay: Antimicrobial activity against extended spectrum beta-lactamase and carbapenemase producing Acinetobacter baumannii L185 incubated for 48 hrs by microdilution broth method; type: functional, organism-based; summary of the method: as §1
Escherichia coli [12] = assay: Antimicrobial activity against extended spectrum beta-lactamase and carbapenemase producing Escherichia coli ESBL L109 incubated for 48 hrs by microdilution broth method; type: functional, organism-based; summary of the method: as §1
Escherichia coli [13] = assay: Antimicrobial activity against extended spectrum beta-lactamase producing Escherichia coli MISC 262 incubated for 48 hrs by microdilution broth method; type: functional, organism-based; summary of the method: as §1
Pseudomonas aeruginosa = assay: Antimicrobial activity against Pseudomonas aeruginosa ATCC 27853 incubated for 48 hrs by microdilution broth method; type: functional, organism-based; summary of the method: as §1
Moraxella catarrhalis [14] = assay: Bactericidal activity against Moraxella catarrhalis clinical isolates incubated for 48 hrs by microdilution broth method and standard plating method; type: functional
Summary of the method: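 Broth microdilution in Mueller-Hinton broth, 2-fold series from 500 to 15.6 μg/ml, with DMSO-only controls, 37 °C for 48 h. Wells showing no growth were plated (10 μL) on MH agar. MBC was the lowest concentration giving no growth on plating. Run in quadruplicate.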

Acinetobacter baumannii [15] = assay: Antimicrobial activity against extended spectrum beta-lactamase and carbapenemase producing Acinetobacter baumannii L187 incubated for 48 hrs by microdilution broth method; type: functional, organism-based; summary of the method: as §1
Klebsiella pneumoniae [16] = assay: Antimicrobial activity against AmpC producing Klebsiella pneumoniae MISC 304 incubated for 48 hrs by microdilution broth method; type: functional, organism-based; summary of the method: as §1
Moraxella catarrhalis [17] = assay: Antimicrobial activity against Moraxella catarrhalis clinical isolates incubated for 48 hrs by microdilution broth method; type: functional; summary of the method: as §1
[18] = tested on: Mycobacterium tuberculosis; assay: Antimicrobial activity against Mycobacterium tuberculosis H37Rv incubated for 48 hrs by microdilution broth method; type: functional
Acinetobacter baumannii [19] = assay: Antimicrobial activity against extended spectrum beta-lactamase and carbapenemase producing Acinetobacter baumannii L186 incubated for 48 hrs by microdilution broth method; type: functional, organism-based; summary of the method: as §1

Structure (SMILES)	MIC (Staphylococcus aureus)	MIC [1]	MIC (Escherichia coli [2])	MIC (Escherichia coli [3])	MIC (Escherichia coli [4])	MIC (Citrobacter freundii [5])	MIC (Escherichia coli [6])	MIC (Enterococcus faecalis)	MIC (Klebsiella pneumoniae [7])	MIC (Citrobacter freundii [8])	MIC (Klebsiella pneumoniae [9])	MIC (Klebsiella pneumoniae [10])	MIC (Acinetobacter baumannii [11])	MIC (Escherichia coli [12])	MIC (Escherichia coli [13])	MIC (Pseudomonas aeruginosa)	MBC (Moraxella catarrhalis [14])	MIC (Acinetobacter baumannii [15])	MIC (Klebsiella pneumoniae [16])	MIC (Moraxella catarrhalis [17])	further results
O=C1CC(Sc2ccccc2)N1C(=O)NCc1ccccc1 (racemic)	inactive	inactive	inactive	inactive	inactive	inactive	inactive	inactive	inactive	inactive	inactive	inactive	inactive	inactive	inactive	inactive	12.5 µg/mL (≈ 40 µM)	inactive	inactive	12.5 µg/mL (≈ 40 µM)	MIC [18]: 6.25 µg/mL (≈ 20 µM); MIC (Acinetobacter baumannii [19]): inactive
O=C1CC(Sc2ccccc2F)N1C(=O)NCc1ccccc1 (racemic)	inactive	inactive	inactive	inactive	inactive	inactive	inactive	inactive	inactive	inactive	inactive	inactive	inactive	inactive	inactive	inactive	50 µg/mL (≈ 151 µM)	inactive	inactive	25 µg/mL (≈ 75.7 µM)	MIC [18]: 3.13 µg/mL (≈ 9.47 µM); MIC (Acinetobacter baumannii [19]): inactive
